Assay results as given in ChEMBL document CHEMBL1149103, “Anticonvulsant activity of phenylmethylenehydantoins: a structure-activity relationship study” (2004).

What was measured:
Mus musculus [1] = species: Mus musculus; assay: Anticonvulsant activity measured as effective dose required to produce a response score of 2.5 in MES assay on mice; format: functional
How it was run: (§1)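 Male Swiss albino mice ([…]), pre-screened by passing a 5 min rotorod test. Compound in DMSO given ip, starting at 100 mg/kg, later doses raised or lowered to complete the dose-activity profile. After 30 min, 45 mA ([…]) for 0.2 s via auricular electrodes. Seizure scored 1 (no protection) to 4 (full), averaged over 5-6 mice per dose. Effective dose taken as the dose giving a score of 2.5; log value used for QSAR.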

Mus musculus [2] = species: Mus musculus; assay: Anticonvulsant activity expressed as log(1/EDMES(2.5)) in MES assay on mice that responded a score of 2.5; format: functional; how it was run: as §1

With `O=C1NC(=O)/C(=C/c2cccc(F)c2)N1` the “EDMES(2.5)” value (Mus musculus [1]) was 172 mg/kg and the “Log 1/EDMES(2.5)” value (Mus musculus [2]) was -2.24.

`O=C1NC(=O)/C(=C/c2ccc(F)cc2)N1` was tested, and the “EDMES(2.5)” value (Mus musculus [1]) was greater than 200 mg/kg and the “Log 1/EDMES(2.5)” value (Mus musculus [2]) was -2.3.

In the case of `O=C1NC(=O)/C(=C/c2ccccc2Br)N1`, the “EDMES(2.5)” value (Mus musculus [1]) is reported as greater than 200 mg/kg and the “Log 1/EDMES(2.5)” value (Mus musculus [2]) is reported as -2.3.

With `O=C1NC(=O)/C(=C/C2CCCCC2)N1` the “EDMES(2.5)” value (Mus musculus [1]) was 156 mg/kg and the “Log 1/EDMES(2.5)” value (Mus musculus [2]) was -2.19.

`Cc1ccccc1/C=C1\NC(=O)NC1=O` was tested, and the “EDMES(2.5)” value (Mus musculus [1]) was 59 mg/kg and the “Log 1/EDMES(2.5)” value (Mus musculus [2]) was -1.77.

For `O=C1NC(=O)/C(=C/c2cccc(Br)c2)N1`, the “EDMES(2.5)” value (Mus musculus [1]) was 89 mg/kg and the “Log 1/EDMES(2.5)” value (Mus musculus [2]) was -1.95.

With `O=C1NC(=O)/C(=C/c2ccccc2C(F)(F)F)N1` the “EDMES(2.5)” value (Mus musculus [1]) was greater than 200 mg/kg and the “Log 1/EDMES(2.5)” value (Mus musculus [2]) was -2.3.

`O=C1NC(=O)/C(=C/c2ccc(-c3ccccc3)cc2)N1` was tested, and the “EDMES(2.5)” value (Mus musculus [1]) was greater than 200 mg/kg and the “Log 1/EDMES(2.5)” value (Mus musculus [2]) was -2.3.

In the case of `O=C1NC(=O)/C(=C/c2ccc3ccccc3c2)N1`, the “EDMES(2.5)” value (Mus musculus [1]) is reported as greater than 200 mg/kg and the “Log 1/EDMES(2.5)” value (Mus musculus [2]) is reported as -2.3.

`Cc1cc(C)c(/C=C2\NC(=O)NC2=O)cc1C` was tested, and the “EDMES(2.5)” value (Mus musculus [1]) was greater than 200 mg/kg and the “Log 1/EDMES(2.5)” value (Mus musculus [2]) was -2.3.

`CCCOc1ccc(/C=C2\NC(=O)NC2=O)cc1` was tested, and the “EDMES(2.5)” value (Mus musculus [1]) was 77 mg/kg and the “Log 1/EDMES(2.5)” value (Mus musculus [2]) was -1.89.

In the case of `O=C1NC(=O)/C(=C/c2ccccc2Cl)N1`, the EDMES(2.5) (Mus musculus [1]) is reported as 198 mg/kg and the “Log 1/EDMES(2.5)” value (Mus musculus [2]) is reported as -2.3.

With `O=C1NC(=O)C(c2ccccc2)(c2ccccc2)N1` [PHENYTOIN] the “EDMES(2.5)” value (Mus musculus [1]) was 30 mg/kg and the “Log 1/EDMES(2.5)” value (Mus musculus [2]) was -1.48.

`O=C1NC(=O)/C(=C/c2cccc(O)c2)N1` was tested, and the “EDMES(2.5)” value (Mus musculus [1]) was greater than 200 mg/kg and the “Log 1/EDMES(2.5)” value (Mus musculus [2]) was -2.3.

`O=C1NC(=O)/C(=C/c2cccs2)N1` was tested, and the “EDMES(2.5)” value (Mus musculus [1]) was greater than 200 mg/kg and the “Log 1/EDMES(2.5)” value (Mus musculus [2]) was -2.3.

In the case of `O=C1NC(=O)/C(=C/c2ccccc2)N1`, the “EDMES(2.5)” value (Mus musculus [1]) is reported as 125 mg/kg and the “Log 1/EDMES(2.5)” value (Mus musculus [2]) is reported as -2.1.

For `CCOc1ccc(/C=C2\NC(=O)NC2=O)cc1`, the “EDMES(2.5)” value (Mus musculus [1]) was 107 mg/kg and the “Log 1/EDMES(2.5)” value (Mus musculus [2]) was -2.03.

For `O=C1NC(=O)/C(=C/c2ccc([N+](=O)[O-])cc2)N1`, the “EDMES(2.5)” value (Mus musculus [1]) was greater than 200 mg/kg and the “Log 1/EDMES(2.5)” value (Mus musculus [2]) was -2.3.

In the case of `O=C1NC(=O)/C(=C/c2c[nH]c3ccccc23)N1`, the “EDMES(2.5)” value (Mus musculus [1]) is reported as greater than 200 mg/kg and the “Log 1/EDMES(2.5)” value (Mus musculus [2]) is reported as -2.3.

With `Cc1cc(C)c(/C=C2/NC(=O)NC2=O)c(C)c1` the “EDMES(2.5)” value (Mus musculus [1]) was 28 mg/kg and the “Log 1/EDMES(2.5)” value (Mus musculus [2]) was -1.45.

In the case of `N#Cc1ccc(/C=C2\NC(=O)NC2=O)cc1`, the “EDMES(2.5)” value (Mus musculus [1]) is reported as greater than 200 mg/kg and the “Log 1/EDMES(2.5)” value (Mus musculus [2]) is reported as -2.3.

With `O=C1NC(=O)/C(=C/c2ccco2)N1` the “EDMES(2.5)” value (Mus musculus [1]) was 167 mg/kg and the “Log 1/EDMES(2.5)” value (Mus musculus [2]) was -2.22.

For `CCc1ccc(/C=C2\NC(=O)NC2=O)cc1`, the “EDMES(2.5)” value (Mus musculus [1]) was 74 mg/kg and the “Log 1/EDMES(2.5)” value (Mus musculus [2]) was -1.87.

In the case of `O=C1NC(=O)/C(=C\c2c(Cl)cccc2Cl)N1`, the “EDMES(2.5)” value (Mus musculus [1]) is reported as 72 mg/kg and the “Log 1/EDMES(2.5)” value (Mus musculus [2]) is reported as -1.86.

With `COc1ccc(/C=C2\NC(=O)NC2=O)c(OC)c1` the “EDMES(2.5)” value (Mus musculus [1]) was 175 mg/kg and the “Log 1/EDMES(2.5)” value (Mus musculus [2]) was -2.24.

In the case of `O=C1NC(=O)/C(=C/c2cccc([N+](=O)[O-])c2)N1`, the “EDMES(2.5)” value (Mus musculus [1]) is reported as greater than 200 mg/kg and the “Log 1/EDMES(2.5)” value (Mus musculus [2]) is reported as -2.3.

With `COc1ccccc1/C=C1\NC(=O)NC1=O` the “EDMES(2.5)” value (Mus musculus [1]) was 84 mg/kg and the “Log 1/EDMES(2.5)” value (Mus musculus [2]) was -1.92.

In the case of `O=C1NC(=O)/C(=C/c2ccc(C(F)(F)F)cc2)N1`, the “EDMES(2.5)” value (Mus musculus [1]) is reported as 64 mg/kg and the “Log 1/EDMES(2.5)” value (Mus musculus [2]) is reported as -1.81.

`CCOc1ccccc1/C=C1\NC(=O)NC1=O` was tested, and the “EDMES(2.5)” value (Mus musculus [1]) was greater than 200 mg/kg and the “Log 1/EDMES(2.5)” value (Mus musculus [2]) was -2.3.

`O=C1NC(=O)/C(=C/c2cccc(Cl)c2)N1` showed an EDMES(2.5) (Mus musculus [1]) of 82 mg/kg and a Log 1/EDMES(2.5) (Mus musculus [2]) of -1.91.

With `COc1cccc(/C=C2\NC(=O)NC2=O)c1` the “EDMES(2.5)” value (Mus musculus [1]) was greater than 200 mg/kg and the “Log 1/EDMES(2.5)” value (Mus musculus [2]) was -2.3.

For `CN(C)c1ccc(/C=C2\NC(=O)NC2=O)cc1`, the “EDMES(2.5)” value (Mus musculus [1]) was greater than 200 mg/kg and the “Log 1/EDMES(2.5)” value (Mus musculus [2]) was -2.3.

For `O=C1NC(=O)/C(=C/c2ccccn2)N1`, the “EDMES(2.5)” value (Mus musculus [1]) was 141 mg/kg and the “Log 1/EDMES(2.5)” value (Mus musculus [2]) was -2.15.

For `O=C1NC(=O)/C(=C/c2ccccc2F)N1`, the “EDMES(2.5)” value (Mus musculus [1]) was greater than 200 mg/kg and the “Log 1/EDMES(2.5)” value (Mus musculus [2]) was -2.3.

With `Cc1ccc(/C=C2\NC(=O)NC2=O)c(C)c1` the “EDMES(2.5)” value (Mus musculus [1]) was 39 mg/kg and the “Log 1/EDMES(2.5)” value (Mus musculus [2]) was -1.59.

With `O=C1NC(=O)/C(=C/c2ccc(Br)cc2)N1` the “EDMES(2.5)” value (Mus musculus [1]) was greater than 200 mg/kg and the “Log 1/EDMES(2.5)” value (Mus musculus [2]) was -2.3.

With `O=C1NC(=O)/C(=C/c2cccc(C(F)(F)F)c2)N1` the “EDMES(2.5)” value (Mus musculus [1]) was 115 mg/kg and the “Log 1/EDMES(2.5)” value (Mus musculus [2]) was -2.06.

For `COc1ccc(/C=C2\NC(=O)NC2=O)cc1`, the “EDMES(2.5)” value (Mus musculus [1]) was greater than 200 mg/kg and the “Log 1/EDMES(2.5)” value (Mus musculus [2]) was -2.3.

`CC(C)(C)c1ccc(/C=C2\NC(=O)NC2=O)cc1` was tested, and the “EDMES(2.5)” value (Mus musculus [1]) was greater than 200 mg/kg and the “Log 1/EDMES(2.5)” value (Mus musculus [2]) was -2.3.

With `Cc1ccc(/C=C2\NC(=O)NC2=O)cc1` the “EDMES(2.5)” value (Mus musculus [1]) was greater than 200 mg/kg and the “Log 1/EDMES(2.5)” value (Mus musculus [2]) was -2.3.

In the case of `CCCCc1ccc(/C=C2\NC(=O)NC2=O)cc1`, the “EDMES(2.5)” value (Mus musculus [1]) is reported as 121 mg/kg and the “Log 1/EDMES(2.5)” value (Mus musculus [2]) is reported as -2.08.

In the case of `CCN(CC)c1ccc(/C=C2\NC(=O)NC2=O)cc1`, the “EDMES(2.5)” value (Mus musculus [1]) is reported as greater than 200 mg/kg and the “Log 1/EDMES(2.5)” value (Mus musculus [2]) is reported as -2.3.

In the case of `Cc1cccc(/C=C2\NC(=O)NC2=O)c1`, the “EDMES(2.5)” value (Mus musculus [1]) is reported as 74 mg/kg and the “Log 1/EDMES(2.5)” value (Mus musculus [2]) is reported as -1.87.

`O=C1NC(=O)/C(=C/c2cccc(Oc3ccccc3)c2)N1` was tested, and the “EDMES(2.5)” value (Mus musculus [1]) was greater than 200 mg/kg and the “Log 1/EDMES(2.5)” value (Mus musculus [2]) was -2.3.

For `O=C1NC(=O)/C(=C/c2ccc3[nH]c4ccccc4c3c2)N1`, the “EDMES(2.5)” value (Mus musculus [1]) was greater than 200 mg/kg and the “Log 1/EDMES(2.5)” value (Mus musculus [2]) was -2.3.

In the case of `O=C1NC(=O)/C(=C/c2ccc(O)cc2)N1` [4-HYDROXYPHENYLMETHYLENE HYDANTOIN], the “EDMES(2.5)” value (Mus musculus [1]) is reported as greater than 200 mg/kg and the “Log 1/EDMES(2.5)” value (Mus musculus [2]) is reported as -2.3.

For `O=C1NC(=O)/C(=C/c2ccccc2OCc2ccccc2)N1`, the “EDMES(2.5)” value (Mus musculus [1]) was greater than 200 mg/kg and the “Log 1/EDMES(2.5)” value (Mus musculus [2]) was -2.3.

`O=C1NC(=O)/C(=C/c2ccccc2O)N1` was tested, and the “EDMES(2.5)” value (Mus musculus [1]) was greater than 200 mg/kg and the “Log 1/EDMES(2.5)” value (Mus musculus [2]) was -2.3.

`CC(C)c1ccc(/C=C2\NC(=O)NC2=O)cc1` was tested, and the “EDMES(2.5)” value (Mus musculus [1]) was 80 mg/kg and the “Log 1/EDMES(2.5)” value (Mus musculus [2]) was -1.9.

`CCCCOc1ccc(/C=C2\NC(=O)NC2=O)cc1` was tested, and the “EDMES(2.5)” value (Mus musculus [1]) was greater than 200 mg/kg and the “Log 1/EDMES(2.5)” value (Mus musculus [2]) was -2.3.

`O=C1NC(=O)/C(=C/c2ccc(OCc3ccccc3)cc2)N1` was tested, and the “EDMES(2.5)” value (Mus musculus [1]) was 157 mg/kg and the “Log 1/EDMES(2.5)” value (Mus musculus [2]) was -2.2.

In the case of `O=C1NC(=O)/C(=C/c2ccc(Cl)cc2Cl)N1`, the “EDMES(2.5)” value (Mus musculus [1]) is reported as greater than 200 mg/kg and the “Log 1/EDMES(2.5)” value (Mus musculus [2]) is reported as -2.3.

`O=C1NC(=O)/C(=C/c2ccc(F)c(F)c2)N1` was tested, and the “EDMES(2.5)” value (Mus musculus [1]) was 121 mg/kg and the “Log 1/EDMES(2.5)” value (Mus musculus [2]) was -2.08.

`O=C1NC(=O)/C(=C/c2ccc(Cl)cc2)N1` was tested, and the “EDMES(2.5)” value (Mus musculus [1]) was greater than 200 mg/kg and the “Log 1/EDMES(2.5)” value (Mus musculus [2]) was -2.3.

In the case of `O=C1NC(=O)/C(=C/c2cccc3ccccc23)N1`, the “EDMES(2.5)” value (Mus musculus [1]) is reported as greater than 200 mg/kg and the “Log 1/EDMES(2.5)” value (Mus musculus [2]) is reported as -2.3.
